≈ marks a conversion by molar mass, not a printed value.
How the values were obtained:
[1] = tested on: PC-3; test: Antimetastatic activity against human PC3 cells after 24 hrs by scratch wound assay; assay type: functional, cell-based; conditions: PC-3, 24 h
Method in brief: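 PC-3 cells (5.0×10^5) were grown to confluence in DMEM with 10% FBS and scratched after 24 h. Medium was switched to DMEM with 0.5% FBS containing compound at various concentrations or 0.1% DMSO. Wounds were imaged at 0 h, then fixed (10% formalin) and crystal-violet stained at 24 h. Migration = initial minus 24 h wound area, normalized to DMSO. IC50 was taken from dose-response curves.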

[2] = Kinetic solubility of the compound; assay type: physicochemical; conditions: read-out: Kinetic_solubility
[3] = Cytotoxicity against human PC3 cells at 100 uM by WST1 assay; assay type: cell-based, PC-3; conditions: read-out: INH
Method in brief: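 Read-out was inhibition of mitochondrial WST-1 reduction in PC-3 cells transiently transfected with an SRE.L luciferase reporter. Compound was tested at 100 μM. Values are the mean of n = 3 independent experiments.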

[4] = tested on: PC-3; test: Antimetastatic activity against human PC3 cells at 10 uM after 24 hrs by scratch wound assay; assay type: functional; conditions: PC-3, 24 h
Method in brief: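 Confluent PC-3 monolayers (5.0×10^5 cells plated, DMEM with 10% FBS) were scratched 24 h after plating. Cells were then exposed to compound at 10 μM, or 0.1% DMSO, in DMEM with 0.5% FBS. Wounds were imaged at 0 h and after 24 h (formalin-fixed, crystal violet-stained). Wound-area closure was quantified and expressed as percent inhibition relative to DMSO control.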

[5] = Cytotoxicity against human SK-MEL-147 cells by WST1 assay; assay type: cell-based
Method in brief: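 WST-1 reduction was measured in SK-Mel-147 melanoma cells transiently transfected for the RhoC-SRE.L luciferase reporter assay.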

[6] = tested on: Mus musculus; test: Toxicity in mouse assessed as organism survival at 10 to 100 mg/kg/day, ip after 5 days; assay type: organism-based; parameters: route intraperitoneal; conditions: in vivo, 120 h
Method in brief: (§1)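 5-day tolerability study in mice, doses of 10, 20, 50 and 100 mg/kg/day given intraperitoneally, 3 mice per dose. Animals sacrificed on day 8, then body weight recorded, blood collected, and internal organs dissected, weighed and examined for abnormalities. Behaviour observed and survival tracked over the dosing period.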

[7] = tested on: Mus musculus; test: Toxicity in mouse assessed as increase in liver weight at 10 to 100 mg/kg/day, ip administered for 5 days measured on day 8; assay type: organism-based; parameters: route intraperitoneal; conditions: in vivo, 120 h; method in brief: as §1

| Structure (SMILES) | cytotoxicity at 100 µM [3] [%] | inhibition at 10 µM [4] [%] | other results |
| --- | --- | --- | --- |
| O=C(Nc1ccc(Cl)cc1)C1CCCN(C(=O)c2cccc(-c3cccs3)c2)C1 (centres undefined) | 4 | 70 | IC50 [1]: […]; solubility kinetic [2]: 1.36 µg/mL (≈ 3.2 µM) |
| CC(=O)Nc1cccc(C(=O)N2CCCC(C(=O)Nc3ccc(Cl)cc3)C2)c1 (centres undefined) | 4 |  |  |
| C=Cc1cccc(NC(=O)C2CCCN(C(=O)c3cc(C(F)(F)F)cc(C(F)(F)F)c3)C2)c1 (centres undefined) | 1 |  |  |
| O=C(Nc1ccc(Cl)cc1)C1CCCN(C(=O)c2cc(C(F)(F)F)cc(C(F)(F)F)c2)C1 (centres undefined) | 14 | 22 | IC50 [1]: 17 µM; solubility kinetic [2]: 4.5 µg/mL (≈ 9.4 µM) |
| O=C(Nc1cccc(Cc2ccccc2)c1)C1CCCN(C(=O)c2cc(C(F)(F)F)cc(C(F)(F)F)c2)C1 (centres undefined) |  | < 30 | solubility kinetic [2]: 1.89 µg/mL (≈ 3.54 µM) |
| O=C(Nc1ccc(Cl)cc1)C1CCCN(C(=O)c2cccc(-c3nccs3)c2)C1 (centres undefined) | 32 |  |  |
| O=C(CCNC(=O)c1cc(C(F)(F)F)cc(C(F)(F)F)c1)Nc1ccc(Cl)cc1 |  | < 10 | solubility kinetic [2]: 2.21 µg/mL (≈ 5.04 µM) |
| O=C(Nc1cccc([N+](=O)[O-])c1)C1CCCN(C(=O)c2cc(C(F)(F)F)cc(C(F)(F)F)c2)C1 (centres undefined) | 9 |  |  |
| O=C(Nc1ccc(Cl)nc1)C1CCCN(C(=O)c2cc(C(F)(F)F)cc(C(F)(F)F)c2)C1 (centres undefined) | 25 |  |  |
| O=C(Nc1cccc(OCc2ccccn2)c1)C1CCCN(C(=O)c2cc(C(F)(F)F)cc(C(F)(F)F)c2)C1 (centres undefined) | 15 |  |  |
| CS(=O)(=O)c1cccc(C(=O)N2CCCC(C(=O)Nc3ccc(Cl)cc3)C2)c1 (centres undefined) | 2 |  |  |
| O=C(Nc1cccc(CN2CCCC2)c1)C1CCCN(C(=O)c2cc(C(F)(F)F)cc(C(F)(F)F)c2)C1 (centres undefined) | 51 |  |  |
| O=C(Nc1cccc(OCCc2ccccn2)c1)C1CCCN(C(=O)c2cc(C(F)(F)F)cc(C(F)(F)F)c2)C1 (centres undefined) | 5 | < 30 |  |
| O=C(Nc1ccc(Cl)cc1)C1CCCN(C(=O)c2cccc(-c3ccco3)c2)C1 (centres undefined) |  | 70 | IC50 [1]: 4.2 µM; Activity [5]: Non-toxic; solubility kinetic [2]: 3.09 µg/mL (≈ 7.56 µM); Activity [6]: Non-toxic; Activity [7]: Toxic |
| O=C(Nc1cccc(Oc2ccccc2)c1)C1CCCN(C(=O)c2cc(C(F)(F)F)cc(C(F)(F)F)c2)C1 (centres undefined) | 1 | < 30 | solubility kinetic [2]: 3.22 µg/mL (≈ 6 µM) |
| O=C(Nc1ccc(Cl)cc1)C1CCCN(C(=O)c2ccc(-c3ccco3)cc2)C1 (centres undefined) | 6 |  |  |
| O=C(Nc1cccc(-c2cnco2)c1)C1CCCN(C(=O)c2cc(C(F)(F)F)cc(C(F)(F)F)c2)C1 (centres undefined) | 9 |  |  |
| Cc1nc(-c2cccc(NC(=O)C3CCCN(C(=O)c4cc(C(F)(F)F)cc(C(F)(F)F)c4)C3)c2)cs1 (centres undefined) | 1 | 42 |  |
| Cc1nc(-c2cccc(C(=O)N3CCCC(C(=O)Nc4ccc(Cl)cc4)C3)c2)cs1 (centres undefined) | 1 |  |  |
| O=C(Nc1cccc(S(=O)(=O)N2CCCC2)c1)C1CCCN(C(=O)c2cc(C(F)(F)F)cc(C(F)(F)F)c2)C1 (centres undefined) |  | < 30 |  |
| C[C@@H](N)[C@H]1CC[C@H](C(=O)Nc2ccncc2)CC1 [Y-27632] |  |  | IC50 [1]: 28 µM |
| CS(=O)(=O)Nc1cccc(C(=O)N2CCCC(C(=O)Nc3ccc(Cl)cc3)C2)c1 (centres undefined) | 3 |  |  |

— ChEMBL document CHEMBL2396514, “Optimization of novel nipecotic bis(amide) inhibitors of the Rho/MKL1/SRF transcriptional pathway as potential anti-metastasis agents” (Bioorg Med Chem Lett, 2013)
